{"source": "paper PMC3651860", "about": "(Journal of the American Chemical Society, 2011)", "key": {"[1]": {"test_system": "Akt-S473E", "experiment": "ELISA with immobilized Akt-S473E", "format": "binding", "outline": "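Akt1-S473E kinase domain, expressed in Hi5 insect cells, was immobilized on Ni-NTA plates. It was incubated with varying concentrations of biotinylated test peptide. Binding signal was normalized to the binding observed at saturation.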"}, "[2]": {"test_system": "Akt1-S473E-T308P", "experiment": "Akt1 kinase inhibition test of candidate anchor sequences", "format": "biochemical", "details": "Figure S6"}, "[3]": {"test_system": "GSK3β", "experiment": "ELISA-based binding analysis over a range of kinase concentrations, GSK3β", "details": "Figure S18"}, "[4]": {"test_system": "Akt1-S473E-T308P", "experiment": "Competitive enzyme kinetic assays of Akt1 with triligand", "format": "biochemical", "outline": "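Akt1 kinase domain (S473E mimic, Hi5 insect-cell expressed, T308-phosphorylated form) assayed at varying peptide-substrate or ATP concentrations across varying test compound concentrations. KM and Vmax were fitted by nonlinear regression. Ki came from negative x-intercepts of Dixon plots (1/v vs [compound], varying ATP), and Ki' from intercepts of Cornish-Bowden plots ([peptide]/v vs [compound], varying peptide). Both are given as mean ± standard deviation.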"}, "[5]": {"test_system": "Akt1", "experiment": "ELISA-based binding analysis over a range of kinase concentrations, Akt1", "details": "Figure S18"}, "[6]": {"test_system": "AKT in fixed OVCAR3 cells", "experiment": "Immunocytochemistry", "format": "cell-based", "details": "permeabilized OVCAR3 cells, unstimulated vs EGF+insulin", "outline": "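OVCAR3 cells were left unstimulated or treated with EGF plus insulin, then fixed and permeabilized. They were stained with fluorescein-labelled test compound, and a fluorescein-conjugated anti-Akt monoclonal antibody served as benchmark. Akt localization was imaged by immunofluorescence microscopy.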"}, "[7]": {"test_system": "Akt1-S473E-T308P", "details": "read-out: KM (literature); ATP; ref 21 (Klein et. al.); cited from earlier work"}, "[8]": {"target": "Akt1 kinase domain with the S473E mutation (Akt1-S473E)"}}, "note": "“Also recorded” adds a separate entry of the source. Read-outs that look alike come from different tables or passages of the source. Primed or numbered codes have the meaning given here. Biotin′ = not defined here; Az8 = not defined here"}
{"molecule": "Az8-VFYRLGY-CONH2 [anchor peptide]", "values": [{"measurement": "affinity", "setting": "[1]; anchor peptide, Akt, assay of this value not stated at the place", "value": "> 25", "unit": "µM"}, {"measurement": "inhibition of the Akt1 kinase", "setting": "[2]; absence of the conjugated small molecule inhibitor (Ac7)", "value": "~95", "unit": "%"}, {"measurement": "inhibition of the Akt1 kinase", "setting": "[2]; presence of the conjugated small molecule inhibitor (Ac7)", "value": "~95", "unit": "%"}]}
{"molecule": "triligand: tertiary peptide Ac-Az8-RHERI-CONH2 conjugated to the biligand to form a biotinylated branched triligand (chain 1 VFYRLGY; chain 2 FWFLRG; not fully specified; N-terminal azido amino acid Az8 before V, joined through a 1,4-triazole to the Pra of the secondary peptide; C-terminal biotin | N-terminal propargylglycine (Pra) before F, joined through a 1,4-triazo)", "values": [{"measurement": "decrease of affinity for GSK3β, biligand to triligand", "setting": "[3]", "value": "approximately 2 fold"}, {"measurement": "inhibitory potency (in words)", "setting": "[4]", "value": "low micromolar inhibitory potency"}, {"measurement": "effect on KM", "setting": "[4]; ATP is the varied substrate", "value": "no effect on KM"}, {"measurement": "effect on enzyme Vmax", "setting": "[4]; increasing triligand concentration, varied [ATP] or varied [peptide]", "value": "reduction in the enzyme Vmax for both substrates"}, {"measurement": "effect on KM", "setting": "[4]; peptide concentration is varied", "value": "KM decreases"}, {"measurement": "inhibition mode", "setting": "[4]; varied [ATP], variable [Triligand]", "value": "noncompetitive inhibition"}, {"measurement": "inhibition mode", "setting": "[4]; varied [ATP], variable [Triligand], listed as Triligand", "value": "Noncompetitive"}, {"measurement": "inhibition mode", "setting": "[4]; varied [Peptide], variable [Triligand]", "value": "uncompetitive inhibition"}, {"measurement": "mode of inhibition / inhibitory mechanism, overall", "setting": "[4]; with respect to ATP and peptide substrates", "value": "allosteric mode of inhibition; also recorded: triligand inhibition occurs in a noncompetitive fashion; also recorded: not competitive with respect to either the peptide or ATP binding site; also recorded: allosteric mechanism"}, {"measurement": "affinity for Akt1 (in words)", "setting": "[1]; comparison within anchor/biligand/triligand series", "value": "only marginally improved over the biligand; also recorded: only a modest affinity improvement"}, {"measurement": "change of affinity for Akt1, biligand to triligand", "setting": "[5]", "value": "increases modestly"}]}
{"molecule": "fluorescein-labeled triligand: fluorescein-labeled triligand employed as an ICC imaging agent (chain 1 VFYRLGY; chain 2 FWFLRG; chain 3 RHERI; N-terminal azido amino acid Az8 before V, joined through a 1,4-triazole to the Pra of the secondary peptide | N-terminal propargylglycine (Pra) before F, joined through a 1,4-triazole to Az8 of the an)", "values": [{"measurement": "Akt localization in ICC (in words)", "setting": "[6]", "value": "localization of Akt at the plasma membrane after cell stimulation"}]}
{"molecule": "Nc1ncnc2c1ncn2[C@@H]1O[C@H](COP(=O)(O)OP(=O)(O)OP(=O)(O)O)[C@@H](O)[C@H]1O", "note": "[ATP, reference compound]", "values": [{"measurement": "Km", "setting": "[7]", "value": 155, "unit": "µM"}, {"measurement": "Vmax", "setting": "[4]; Akt1-S473E-T308P, V vs. [ATP], variable [Triligand], nonlinear regression", "value": "98996 ± 8242", "unit": "pmol/min/mg"}, {"measurement": "Km", "setting": "[4]; read-out: KM (this work), Akt1-S473E-T308P, nonlinear regression (GraphPad), V vs. [ATP], variable [Triligand]", "value": "213 ± 25", "unit": "µM"}]}
{"molecule": "{Ac-Az8}-VFYRLGY-{Biotin′} (reading uncertain; also: printed as Ac-Az8-VFYRLGY-Biotin)", "note": "[biotinylated anchor peptide Ac-Az8-VFYRLGY-Biotin]", "values": [{"measurement": "Kd", "setting": "[8]", "value": "> 25", "unit": "µM"}]}
